Measurements published in PubChem BioAssay AID1325 (NMMLSC, 2008).
The whole screen tested about 190,000 compounds, of which about 200 (0.11%) were called active. This excerpt belongs to a sample that is enriched for actives. Values without a mark were called inactive.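 The calls were made as follows: active = inhibition above 80%; inactive = the rest.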

What follows are molecules tested against Broad substrate specificity ATP-binding cassette transporter ABCG2 (Homo sapiens) (UniProt Q9UNQ0) (assay: ABCG2 efflux pump inhibitors, primary screen, multiplex with ABCB1, IgMXP3 cells, flow cytometry (AID 1325;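 also: 0% = DMSO and 100% = nicardipine control wells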)). Settings: JC-1 efflux, at 6.6 µM, hits give high values.
Chain of Broad substrate specificity ATP-binding cassette transporter ABCG2 (Homo sapiens) (Q9UNQ0 whole entry, looked up): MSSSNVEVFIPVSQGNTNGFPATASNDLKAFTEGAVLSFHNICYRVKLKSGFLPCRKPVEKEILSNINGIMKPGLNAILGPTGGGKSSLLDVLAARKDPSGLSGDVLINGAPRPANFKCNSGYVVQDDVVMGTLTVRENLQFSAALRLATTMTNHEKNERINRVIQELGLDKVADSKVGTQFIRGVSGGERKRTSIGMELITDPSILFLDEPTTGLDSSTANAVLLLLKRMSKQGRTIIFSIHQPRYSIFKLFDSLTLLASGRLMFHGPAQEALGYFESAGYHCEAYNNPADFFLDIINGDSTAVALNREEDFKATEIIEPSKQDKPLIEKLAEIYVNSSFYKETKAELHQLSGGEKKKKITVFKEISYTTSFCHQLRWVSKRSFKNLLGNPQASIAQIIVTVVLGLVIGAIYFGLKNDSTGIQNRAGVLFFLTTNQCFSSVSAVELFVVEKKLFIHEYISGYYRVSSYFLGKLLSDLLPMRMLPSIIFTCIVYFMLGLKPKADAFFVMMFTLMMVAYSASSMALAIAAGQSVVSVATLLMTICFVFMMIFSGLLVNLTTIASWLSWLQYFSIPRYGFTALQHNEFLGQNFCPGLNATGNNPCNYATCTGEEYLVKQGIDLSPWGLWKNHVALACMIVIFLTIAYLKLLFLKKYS
Method in brief: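 Test system: IgMXP3 cells (ABCG2) mixed with DDAO far-red-labelled CCRF-Adr cells (ABCB1). Reagent: JC-1 transporter substrate. Compound dosing: single test compound dose, 6.6 µM final. Times: 10 min compound exposure, 25 °C. Detection: flow cytometry of retained JC-1 fluorescence. Read-out basis: efflux inhibition in percent versus controls. Controls: nicardipine and DMSO wells.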
With O=c1c(-c2ccccc2)coc2cc(O)ccc12 the inhibition was 2.5%.
Work on O=C(/C=C/c1ccc([N+](=O)[O-])cc1)NCCSCc1ccco1 yielded an inhibition of 54.6%.
O=C(NCc1ccccc1Cl)C1CCC(CNc2c(N3CCCCC3)c(=O)c2=O)CC1 (centres undefined) showed an inhibition of 0%.
Molecule Cc1cc(C(=O)N/N=C\C(Br)=C\c2ccccc2)c(C)o1 has an inhibition of 2.48%.
In the case of CCN=c1sc(C(=O)Nc2ccccc2)c(C)n1CC, the inhibition is reported as 3.73%.
Molecule Nn1c(SCC(=O)Nc2nccs2)nncc1=O has an inhibition of 0.11%.
With O=C(NCCN1CCOCC1)Nc1cccc(Cl)c1 the inhibition was 4.87%.
In the case of Cc1ccc(SCCC(=O)NC(C(C)C)C(C)C)cc1, the inhibition is reported as 29.5%.
For S=C(c1ccc(-c2ccccc2)o1)N1CCCCC1, the inhibition was 1.68%.
Work on Cn1nc(C(F)(F)F)c2cc(C(=O)N3CCOCC3)sc21 yielded an inhibition of 0.03%.
Cc1cc(C)n(CC(O)CN(c2ccccc2)S(=O)(=O)c2ccc3ccccc3c2)n1 (centres undefined) showed an inhibition of 16.1%.
Cc1c(C(=O)NCCCc2ccccc2)cccc1[N+](=O)[O-] was tested, and the inhibition was 5.18%.
Work on CC(C)CNC(=O)C(=O)NCc1ccccc1 yielded an inhibition of 7.35%.
With COCCCNC(=O)CNC(=S)N(Cc1cc(OC)c(OC)c(OC)c1)C1CCCC1 the inhibition was -0.12%.
With O=C(N/N=C/c1cc([N+](=O)[O-])ccc1O)/C(=C\c1cccs1)NC(=O)c1ccccc1 the inhibition was -3.14%.
COc1ccc(CC(=O)NCc2nnc(SCC(=O)Nc3nccs3)n2C)cc1 gave an inhibition of 0.7%.
Molecule CC(C)C(c1nnnn1C(C)(C)C)N1CCN(Cc2cccnc2)CC1 (centres undefined) has an inhibition of 1.7%.
For C/C(=C/C(=O)N1CCN(C)CC1)C(=O)O, the inhibition was 4.35%.
In the case of Cc1ccc(NC(=S)N(CCN(C)C)Cc2cccs2)cc1C, the inhibition is reported as -0.22%.
CC(CO)NCC12CC3CC(CC(C3)C1)C2 (centres undefined) showed an inhibition of -2.66%.
In the case of CC(C)NC(=S)NN=C1CCCCCCCCCCC1, the inhibition is reported as 5.8%.
With Cc1nc2nc[nH]n2c(=O)c1C/C=C/c1ccccc1 the inhibition was 0.18%.
For CCC(C(=O)OCC(=O)Nc1ccccc1-c1ccccc1)c1ccccc1 (centres undefined), the inhibition was 3.04%.
In the case of CCCCc1ccc(S(N)(=O)=O)cc1, the inhibition is reported as 3.23%.
Molecule N#CC1(C#N)C(C(=O)C23CC4CC(CC(C4)C2)C3)C12CCOCC2 (centres undefined) has an inhibition of -1.02%.
O=C(O/N=C(/c1ccccc1)c1ccncc1)c1ccccc1[N+](=O)[O-] was tested, and the inhibition was 4.1%.
With CCCCn1c(=O)c(CCC(=O)OCC(=O)Nc2ccc(C)c(Cl)c2)nc2ccccc21 the inhibition was 2.45%.
Molecule CCC1=NN(C(=O)Cc2ccc([N+](=O)[O-])cc2)C(O)(c2ccc(Br)cc2)C1 (centres undefined) has an inhibition of 5.42%.
Work on CCN(C(=O)COC(=O)/C=C/c1nc2ccccc2s1)C1CCS(=O)(=O)C1 (centres undefined) yielded an inhibition of 1.28%.
For CNC(=O)c1ccsc1NC(=O)c1ccc(S(=O)(=O)N2CCc3ccccc32)cc1, the inhibition was 0.15%.
In the case of O=S(=O)(Nc1ccccn1)c1cccc(S(=O)(=O)c2ccc(Cl)cc2)c1, the inhibition is reported as -0.57%.
With O=C(Cn1ncc(N2CCCC2)c(Br)c1=O)c1ccc(Cl)cc1 the inhibition was 8.74%.
With Cc1nnsc1C(=O)Nc1cccc(Cl)c1C the inhibition was 10.7%.
In the case of CCOC(=O)c1sc(/N=C/C2=C(O)CC(C)(C)CC2=O)c(C(=O)OCC)c1C, the inhibition is reported as 3.82%.
Molecule Cc1cc(OC(=O)c2ccccc2Cl)ccc1N1C(=O)CCC1=O has an inhibition of 21.3%.
With CCSc1sc(CC)cc1C=O the inhibition was 3.95%.
With COc1ccc(-n2c(C)cc(C(=O)COC(=O)c3cc(OC)c(OC)cc3NC(=O)c3cccs3)c2C)cc1 the inhibition was 91.7% (active).
In the case of COc1ccc(Cl)cc1NC(=O)CNc1ccccc1F, the inhibition is reported as 28.9%.
Cc1cc(C)c2[nH]c(=O)c(CN(Cc3ccccc3)C(=S)NCCCN(C)C)cc2c1 showed an inhibition of 54.5%.
CN(/C(=N/S(=O)(=O)c1cccs1)c1ccccc1)c1ccc(O)cc1 was tested, and the inhibition was 0.46%.
Work on CCCOC(=O)Nc1sc2c(c1C(=O)OCC)CCC2 yielded an inhibition of 31.4%.
For O=S(=O)(Nc1ncccn1)c1ccc(NS(=O)(=O)c2cccc(Cl)c2Cl)cc1, the inhibition was 0.94%.
Brc1ccc(-c2csc(N/N=C/c3cccnc3)n2)cc1 gave an inhibition of -0.01%.
CCn1nc(C)c(/C=N/NC(=O)Cc2ccc(Cl)cc2)c1C gave an inhibition of 9.46%.
Work on CC(CNC(=O)c1ccc(N)cc1)NC(=O)c1ccc(N)cc1 (centres undefined) yielded an inhibition of -4.01%.
For CN1CCCN(C(=O)C2CCCCC2)CC1, the inhibition was 3.74%.
With CCOC(=O)c1sc(=NC(=O)/C=C/c2cccs2)n(C)c1C the inhibition was 2.28%.
For CCNS(=O)(=O)c1ccc(NC(=O)c2cncc(Br)c2)cc1, the inhibition was 19.8%.
CCOC(=O)c1ccc(NC(=S)Nc2cc(C)cc(C)n2)cc1 showed an inhibition of 11.7%.
NNc1nc2c(Cl)cccc2s1 gave an inhibition of -11.1%.
CCc1ccc(Oc2nc([N+](=O)[O-])nn2C)cc1 gave an inhibition of 1.08%.
In the case of O=C(/C=C/c1cccc([N+](=O)[O-])c1)NCCSCc1ccco1, the inhibition is reported as 51.1%.
Work on CCN(C(=O)CSc1nnc2ccccn12)C1CCS(=O)(=O)C1 (centres undefined) yielded an inhibition of 6.4%.
Molecule C/C(N)=C(/C#N)C(=O)COC(=O)C1CCN(C(=O)c2ccc(Cl)cc2)CC1 has an inhibition of 6.63%.
